Assay results: ChEMBL document CHEMBL1765011, “Synthesis and c-Met kinase inhibition of 3,5-disubstituted and 3,5,7-trisubstituted quinolines: identification of 3-(4-acetylpiperazin-1-yl)-5-(3-nitrobenzylamino)-7- (trifluoromethyl)quinoline as a novel anticancer agent” (J Med Chem, 2011)
The source made the active and inactive calls. No cut-off for these calls is given here.

Columns and labels:
[1] = molecular target: Hepatocyte growth factor receptor (Mus musculus) (UniProt P16056); experiment: Inhibition of TPR-c-Met phosphorylation expressed in mouse BAF3 cells at 0.1 to 3 uM after 4 hrs by Western blotting; format: cell-based
Method in brief: (§1)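 Exponentially growing cells were treated with compound for 4 h at 37 °C and lysed in SDS sample buffer. Lysates were run on 10% SDS-PAGE and blotted to nitrocellulose. Blots were probed for phospho-c-Met and total c-Met, with GAPDH as loading control, and detected by ECL.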

MCF7 = experiment: Antiproliferative activity against human MCF7 cells after 72 hrs; settings: MCF7, 72 h
NIH3T3 = experiment: Antitumor activity against mouse NIH/3T3 cells expressing TPR-Met xenografted in nude mouse assessed as tumor growth inhibition at 100 mg/kg, ip qd for 14 days relative to control; format: functional; settings: 336 h, route intraperitoneal
Method in brief: (§2)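 Tumor cells, (5-10)×10^6, were implanted sc in nude mice and grown to 700-800 mm3. Tumors were cut into 1 mm3 fragments and trocar-transplanted sc. At 100-150 mm3, mice were randomized (n = 6) to vehicle or ip dosing daily. Volumes were measured twice weekly by caliper, TV = length×width²/2. % inhibition used final-day versus day-1 change against vehicle, with Student's t test.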

[2] = molecular target: T1, Hepatocyte growth factor receptor (Homo sapiens, UniProt P08581); experiment: Inhibition of c-Met in human MKN45 cells assessed as ERK1/2 phosphorylation at 0.1 to 3 uM after 4 hrs by Western blotting; format: cell-based; settings: MKN-45
Method in brief: (§3)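 Exponentially growing cells were exposed to compound for 4 h at 37 °C and lysed in SDS sample buffer. Lysates were resolved on 10% SDS-PAGE and blotted. Blots were probed for phospho- and total ERK1/2 and AKT, with GAPDH loading control, and detected by ECL.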

Ephrin type-A receptor 2 = Ephrin type-A receptor 2 (Homo sapiens, UniProt P29317); experiment: Inhibition of EPH-A2
Method in brief: (§4)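 ELISA on plates precoated with 20 μg/mL poly(Glu,Tyr) 4:1. Buffer: 10 μM ATP, 50 mM HEPES pH 7.4, 50 mM MgCl2, 0.5 mM MnCl2, 0.2 mM Na3VO4, 1 mM DTT, compound in 1% DMSO. Purified kinase was added and incubated 60 min at 37 °C. Phosphotyrosine was detected with PY99 then HRP anti-mouse IgG, o-phenylenediamine, A490. IC50 was taken from inhibition curves.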

[3] = molecular target: T1, Hepatocyte growth factor receptor; experiment: Inhibition of c-Met phosphorylation in human H1993 cells at 0.5 uM after 4 hrs by Western blotting; format: cell-based; method in brief: as §1
SNU1 = experiment: Antiproliferative activity against human SNU1 cells after 72 hrs; settings: SNU1, 72 h
[4] = molecular target: Platelet-derived growth factor receptor alpha (Homo sapiens, UniProt P16234); experiment: Inhibition of PDGFRalpha; method in brief: as §4
[5] = molecular target: Proto-oncogene tyrosine-protein kinase Src (Homo sapiens, UniProt P12931); experiment: Inhibition of c-Src; method in brief: as §4
[6] = molecular target: T1, Hepatocyte growth factor receptor; experiment: Inhibition of c-Met in human H1993 cells assessed as AKT phosphorylation at 0.1 to 3 uM after 4 hrs by Western blotting; format: cell-based; method in brief: as §3
[7] = molecular target: Tyrosine-protein kinase ABL1 (Homo sapiens, UniProt P00519); experiment: Inhibition of Abl; method in brief: as §4
[8] = Antitumor activity against human U87MG cells xenografted in nude mouse assessed as tumor growth inhibition at 100 mg/kg, ip qd for 14 days relative to control; format: functional, U-87MG ATCC; settings: U-87 MG, 336 h, route intraperitoneal; method in brief: as §2
[9] = molecular target: T1, Hepatocyte growth factor receptor; experiment: Inhibition of c-Met in human H1993 cells assessed as ERK1/2 phosphorylation at 0.1 to 3 uM after 4 hrs by Western blotting; format: cell-based; method in brief: as §3
Ephrin type-B receptor 2 = Ephrin type-B receptor 2 (Homo sapiens, UniProt P29323); experiment: Inhibition of EPH-B2; method in brief: as §4
[10] = molecular target: T1, Hepatocyte growth factor receptor; experiment: Inhibition of purified recombinant c-Met at incubated for 30 mins measured after 100 fold dilution
BaF3 [11] = experiment: Antiproliferative activity against mouse BAF3 cells expressing TPR-Met after 72 hrs in presence of IL-3; format: functional, cell-based; settings: BaF3, 72 h
Method in brief: (§5)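 Cells were seeded and exposed next day to a range of compound concentrations for 72 h. Proliferation was read by sulforhodamine B or MTT assay, and IC50 derived.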

[12] = Half life in mouse at 10 mg/kg, iv; format: ADME, organism-based; set-up: dose 10 mg/kg, route intravenous; settings: in vivo
Method in brief: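 Single iv dose of 10 mg/kg to mice, vehicle DMSO/Tween 80/normal saline. Clearance and half-life were derived from plasma concentration-time data. Average of three runs.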

U-87MG ATCC = experiment: Antitumor activity against human U87MG cells xenografted in nude mouse assessed as tumor growth inhibition at 50 mg/kg, ip qd for 14 days relative to control; format: functional, organism-based; set-up: dose 50 mg/kg; method in brief: as §2
[13] = molecular target: Fibroblast growth factor receptor 1 (Homo sapiens, UniProt P11362); experiment: Inhibition of FGFR1
[14] = molecular target: Insulin-like growth factor 1 receptor (Homo sapiens, UniProt P08069); experiment: Inhibition of IGF1R
[15] = Oral bioavailability in mouse at 20 mg/kg; format: ADME, organism-based; settings: in vivo
[16] = molecular target: Hepatocyte growth factor receptor (Mus musculus) (UniProt P16056); experiment: Inhibition of TPR-c-Met phosphorylation expressed in mouse BAF3 cells assessed as ERK1/2 phosphorylation at 0.1 to 3 uM after 4 hrs by Western blotting; format: cell-based; method in brief: as §3
BXPC-3 = experiment: Antiproliferative activity against human BxPC3 cells after 72 hrs; settings: BXPC-3, 72 h
BaF3 [17] = experiment: Antiproliferative activity against mouse BAF3 cells expressing TPR-Met after 72 hrs in absence of IL-3; format: functional, cell-based; settings: BaF3, 72 h; method in brief: as §5
[18] = molecular target: T1, Hepatocyte growth factor receptor; experiment: Inhibition of purified recombinant c-Met after 60 mins by ELISA
[19] = molecular target: T1, Hepatocyte growth factor receptor; experiment: Inhibition of c-Met phosphorylation in human H1993 cells at 0.1 to 3 uM after 4 hrs by Western blotting; format: cell-based; method in brief: as §1
[20] = molecular target: Hepatocyte growth factor receptor (Mus musculus) (UniProt P16056); experiment: Inhibition of TPR-c-Met phosphorylation expressed in mouse […] cells assessed as AKT phosphorylation at 0.1 to 3 uM after 4 hrs by Western blotting; format: cell-based; method in brief: as §3
MDA-MB-231 = experiment: Antiproliferative activity against human MDA-MB-231 cells after 72 hrs; settings: MDA-MB-231, 72 h
[21] = molecular target: Hepatocyte growth factor receptor (Mus musculus) (UniProt P16056); experiment: Inhibition of TPR-MET autophosphorylation in mouse NIH3T3 cells after 4 hrs by Western blotting; format: cell-based; method in brief: as §1
[22] = molecular target: Vascular endothelial growth factor receptor 1 (Homo sapiens, UniProt P17948); experiment: Inhibition of Flt-1; method in brief: as §4
[23] = molecular target: Hepatocyte growth factor receptor (Mus musculus) (UniProt P16056); experiment: Inhibition of TPR-c-Met phosphorylation expressed in mouse […] cells assessed as ERK1/2 phosphorylation at 0.1 to 3 uM after 4 hrs by Western blotting; format: cell-based; method in brief: as §3
Mus musculus = experiment: Toxicity in human U87MG cells xenografted nude mouse assessed as reduction of body weight at 100 mg/kg, ip qd for 14 days; format: organism-based, U-87MG ATCC; set-up: dose 100 mg/kg, route intraperitoneal; settings: in vivo, 336 h
MKN-45 = experiment: Antiproliferative activity against human MKN45 cells after 72 hrs; settings: MKN-45, 72 h
[24] = molecular target: Receptor tyrosine-protein kinase erbB-2 (Homo sapiens, UniProt P04626); experiment: Inhibition of ErbB2; method in brief: as §4
[25] = molecular target: Proto-oncogene tyrosine-protein kinase receptor Ret (Homo sapiens, UniProt P07949); experiment: Inhibition of RET

T1 sequence (P08581 whole entry): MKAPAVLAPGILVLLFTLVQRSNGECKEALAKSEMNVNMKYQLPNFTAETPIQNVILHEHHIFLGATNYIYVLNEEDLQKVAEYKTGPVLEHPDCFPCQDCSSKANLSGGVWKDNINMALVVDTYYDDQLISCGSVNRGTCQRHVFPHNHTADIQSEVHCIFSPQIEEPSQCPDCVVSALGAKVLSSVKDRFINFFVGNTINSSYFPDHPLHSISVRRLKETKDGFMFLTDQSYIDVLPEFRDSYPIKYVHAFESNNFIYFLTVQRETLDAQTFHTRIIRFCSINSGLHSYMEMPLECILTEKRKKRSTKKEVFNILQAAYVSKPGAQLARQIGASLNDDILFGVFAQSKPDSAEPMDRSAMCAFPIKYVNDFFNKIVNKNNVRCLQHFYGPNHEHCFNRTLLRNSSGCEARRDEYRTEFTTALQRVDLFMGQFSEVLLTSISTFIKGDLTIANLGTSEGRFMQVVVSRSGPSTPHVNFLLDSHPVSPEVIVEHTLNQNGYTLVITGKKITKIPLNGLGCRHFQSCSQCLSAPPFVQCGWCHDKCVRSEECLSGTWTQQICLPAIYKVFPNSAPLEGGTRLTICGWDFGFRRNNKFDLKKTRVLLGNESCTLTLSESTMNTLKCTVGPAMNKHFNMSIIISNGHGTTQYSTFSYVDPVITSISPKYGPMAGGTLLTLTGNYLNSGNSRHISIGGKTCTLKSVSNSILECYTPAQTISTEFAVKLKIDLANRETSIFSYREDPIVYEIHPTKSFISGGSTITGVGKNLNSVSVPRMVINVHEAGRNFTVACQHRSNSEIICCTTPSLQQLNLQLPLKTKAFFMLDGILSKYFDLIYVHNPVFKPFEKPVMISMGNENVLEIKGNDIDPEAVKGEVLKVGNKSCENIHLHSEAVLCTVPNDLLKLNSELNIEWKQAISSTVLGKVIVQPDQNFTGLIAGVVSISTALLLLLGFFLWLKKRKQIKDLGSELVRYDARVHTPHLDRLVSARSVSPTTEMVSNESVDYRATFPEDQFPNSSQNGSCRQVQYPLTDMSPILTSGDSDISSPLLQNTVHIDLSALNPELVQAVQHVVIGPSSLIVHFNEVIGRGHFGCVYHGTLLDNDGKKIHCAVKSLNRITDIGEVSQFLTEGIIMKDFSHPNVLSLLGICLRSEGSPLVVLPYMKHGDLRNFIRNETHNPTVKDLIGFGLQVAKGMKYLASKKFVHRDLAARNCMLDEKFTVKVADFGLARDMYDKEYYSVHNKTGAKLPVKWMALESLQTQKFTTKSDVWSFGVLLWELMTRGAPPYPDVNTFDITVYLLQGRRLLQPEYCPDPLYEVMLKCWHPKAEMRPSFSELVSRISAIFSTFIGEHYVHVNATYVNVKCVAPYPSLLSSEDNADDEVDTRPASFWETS
Sequence of Hepatocyte growth factor receptor (Mus musculus) (P16056 whole entry): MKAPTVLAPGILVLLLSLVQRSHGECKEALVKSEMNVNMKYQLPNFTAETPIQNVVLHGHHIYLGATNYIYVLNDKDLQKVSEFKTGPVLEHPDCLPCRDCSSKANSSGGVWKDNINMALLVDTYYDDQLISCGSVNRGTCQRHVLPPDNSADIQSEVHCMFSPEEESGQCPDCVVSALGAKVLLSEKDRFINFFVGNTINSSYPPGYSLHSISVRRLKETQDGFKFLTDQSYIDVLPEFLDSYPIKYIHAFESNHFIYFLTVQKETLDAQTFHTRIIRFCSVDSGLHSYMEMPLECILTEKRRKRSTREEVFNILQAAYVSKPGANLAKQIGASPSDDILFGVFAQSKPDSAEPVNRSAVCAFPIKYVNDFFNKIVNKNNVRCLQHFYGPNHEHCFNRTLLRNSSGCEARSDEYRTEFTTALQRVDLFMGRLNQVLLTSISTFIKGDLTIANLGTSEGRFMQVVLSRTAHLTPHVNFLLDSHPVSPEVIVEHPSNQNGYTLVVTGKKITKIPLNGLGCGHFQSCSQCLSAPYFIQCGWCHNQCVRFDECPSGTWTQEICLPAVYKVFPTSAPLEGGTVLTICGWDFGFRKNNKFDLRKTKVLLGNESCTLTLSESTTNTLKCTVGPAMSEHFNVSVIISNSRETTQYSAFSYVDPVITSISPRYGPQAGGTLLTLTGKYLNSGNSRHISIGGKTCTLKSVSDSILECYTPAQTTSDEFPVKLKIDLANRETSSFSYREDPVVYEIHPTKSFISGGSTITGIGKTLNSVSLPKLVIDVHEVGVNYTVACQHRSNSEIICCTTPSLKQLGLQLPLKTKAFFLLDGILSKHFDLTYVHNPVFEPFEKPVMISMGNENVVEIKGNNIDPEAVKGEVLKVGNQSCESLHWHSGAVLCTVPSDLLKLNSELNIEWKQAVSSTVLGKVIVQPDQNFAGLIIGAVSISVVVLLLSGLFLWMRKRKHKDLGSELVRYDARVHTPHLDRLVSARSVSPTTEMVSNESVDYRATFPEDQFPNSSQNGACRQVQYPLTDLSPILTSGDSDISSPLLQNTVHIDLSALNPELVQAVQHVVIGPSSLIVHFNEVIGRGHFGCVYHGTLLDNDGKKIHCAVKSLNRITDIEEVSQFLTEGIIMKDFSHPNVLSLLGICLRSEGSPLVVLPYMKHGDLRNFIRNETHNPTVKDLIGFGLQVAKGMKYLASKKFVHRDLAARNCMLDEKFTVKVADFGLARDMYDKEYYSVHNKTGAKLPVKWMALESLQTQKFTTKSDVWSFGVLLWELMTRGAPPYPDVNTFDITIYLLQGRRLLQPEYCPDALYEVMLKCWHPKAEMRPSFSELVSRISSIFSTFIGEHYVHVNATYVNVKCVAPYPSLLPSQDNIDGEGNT
Sequence of Ephrin type-A receptor 2 (P29317 whole entry): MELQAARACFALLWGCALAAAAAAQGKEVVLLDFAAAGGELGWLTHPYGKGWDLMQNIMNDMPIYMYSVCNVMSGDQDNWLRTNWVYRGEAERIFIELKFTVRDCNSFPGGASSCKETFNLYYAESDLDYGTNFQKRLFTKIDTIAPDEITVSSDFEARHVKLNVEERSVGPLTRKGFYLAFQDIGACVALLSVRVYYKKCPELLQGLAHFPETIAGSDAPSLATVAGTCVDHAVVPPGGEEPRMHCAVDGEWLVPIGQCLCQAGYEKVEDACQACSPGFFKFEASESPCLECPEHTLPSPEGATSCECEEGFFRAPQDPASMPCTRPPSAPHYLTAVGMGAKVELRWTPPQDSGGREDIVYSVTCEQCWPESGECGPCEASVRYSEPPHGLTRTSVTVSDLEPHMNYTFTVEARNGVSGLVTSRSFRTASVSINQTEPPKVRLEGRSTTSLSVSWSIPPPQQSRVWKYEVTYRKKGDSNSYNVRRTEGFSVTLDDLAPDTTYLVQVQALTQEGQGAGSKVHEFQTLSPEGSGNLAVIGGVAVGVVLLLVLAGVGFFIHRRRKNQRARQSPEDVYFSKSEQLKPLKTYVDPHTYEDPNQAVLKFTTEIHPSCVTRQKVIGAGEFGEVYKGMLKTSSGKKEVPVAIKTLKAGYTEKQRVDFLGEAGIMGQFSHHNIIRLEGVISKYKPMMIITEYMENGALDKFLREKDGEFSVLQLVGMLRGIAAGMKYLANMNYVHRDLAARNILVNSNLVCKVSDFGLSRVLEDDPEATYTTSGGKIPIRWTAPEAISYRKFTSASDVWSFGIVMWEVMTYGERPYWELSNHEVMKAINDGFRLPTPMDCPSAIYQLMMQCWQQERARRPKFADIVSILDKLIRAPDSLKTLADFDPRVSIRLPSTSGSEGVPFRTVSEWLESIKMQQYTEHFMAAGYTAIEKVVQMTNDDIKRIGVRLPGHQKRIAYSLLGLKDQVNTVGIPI
Sequence of Vascular endothelial growth factor receptor 1 (P17948 whole entry): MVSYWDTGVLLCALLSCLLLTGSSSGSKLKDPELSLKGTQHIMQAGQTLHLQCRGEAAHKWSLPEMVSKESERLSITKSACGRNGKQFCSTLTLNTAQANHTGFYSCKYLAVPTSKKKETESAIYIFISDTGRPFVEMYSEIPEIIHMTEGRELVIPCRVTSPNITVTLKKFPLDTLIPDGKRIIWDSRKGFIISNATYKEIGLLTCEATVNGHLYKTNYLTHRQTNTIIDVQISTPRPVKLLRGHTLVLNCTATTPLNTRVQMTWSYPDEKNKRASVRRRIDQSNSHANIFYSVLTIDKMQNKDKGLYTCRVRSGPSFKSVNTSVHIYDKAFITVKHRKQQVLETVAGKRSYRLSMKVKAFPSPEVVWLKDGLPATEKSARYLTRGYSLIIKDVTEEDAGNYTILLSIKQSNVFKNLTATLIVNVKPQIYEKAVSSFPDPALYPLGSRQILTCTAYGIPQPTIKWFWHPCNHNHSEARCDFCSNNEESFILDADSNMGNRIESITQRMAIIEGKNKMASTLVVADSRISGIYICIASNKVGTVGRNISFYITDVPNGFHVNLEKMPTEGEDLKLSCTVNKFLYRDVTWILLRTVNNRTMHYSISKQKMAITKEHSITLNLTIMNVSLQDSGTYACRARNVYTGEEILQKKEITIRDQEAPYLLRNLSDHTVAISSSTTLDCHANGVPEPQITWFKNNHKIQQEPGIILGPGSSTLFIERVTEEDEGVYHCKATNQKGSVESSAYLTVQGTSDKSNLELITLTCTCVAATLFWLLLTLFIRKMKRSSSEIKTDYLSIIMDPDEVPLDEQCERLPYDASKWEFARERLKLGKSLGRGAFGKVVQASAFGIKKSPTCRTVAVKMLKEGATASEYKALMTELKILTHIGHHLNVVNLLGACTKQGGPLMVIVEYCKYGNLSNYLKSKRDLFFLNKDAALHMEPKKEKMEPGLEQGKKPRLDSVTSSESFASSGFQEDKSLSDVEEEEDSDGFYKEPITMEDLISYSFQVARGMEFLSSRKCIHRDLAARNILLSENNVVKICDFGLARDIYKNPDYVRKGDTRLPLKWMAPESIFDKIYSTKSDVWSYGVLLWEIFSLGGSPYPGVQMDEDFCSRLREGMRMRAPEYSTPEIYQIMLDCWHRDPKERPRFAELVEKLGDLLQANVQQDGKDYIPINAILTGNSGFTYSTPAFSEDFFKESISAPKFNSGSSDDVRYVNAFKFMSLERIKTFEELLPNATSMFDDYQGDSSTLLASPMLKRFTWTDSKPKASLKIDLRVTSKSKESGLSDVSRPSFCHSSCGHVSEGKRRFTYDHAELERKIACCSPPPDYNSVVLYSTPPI

Compound: CC(=O)N1CCN(c2cnc3cc(C(F)(F)F)cc(NCc4cccc([N+](=O)[O-])c4)c3c2)CC1
- inhibition [1]: Active
- IC50 (MCF7): 16 µM
- inhibition in vivo at 100 mg/kg (NIH3T3): 68%
- inhibition [2]: Active
- IC50 (Ephrin type-A receptor 2): > 10 µM
- inhibition [3]: Active
- IC50 (SNU1): ≥ 50 µM
- IC50 [4]: > 10 µM
- IC50 [5]: > 10 µM
- inhibition [6]: Active
- IC50 [7]: > 10 µM
- inhibition in vivo at 100 mg/kg [8]: 69%
- inhibition [9]: Active
- IC50 (Ephrin type-B receptor 2): > 10 µM
- inhibition [10]: inactive
- IC50 (BaF3 [11]): 12.2 µM
- half-life [12]: 3.25 h
- inhibition (U-87MG ATCC): Active
- IC50 [13]: > 10 µM
- IC50 [14]: > 10 µM
- bioavailability [15]: 37.5%
- inhibition [16]: Active
- IC50 (BXPC-3): 46 µM
- IC50 (BaF3 [17]): 0.39 µM
- IC50 [18]: 0.00095 µM
- inhibition [19]: Active
- inhibition [20]: Active
- IC50 (MDA-MB-231): ≥ 50 µM
- inhibition [21]: Dose-dependent effect
- IC50 [22]: > 10 µM
- inhibition [23]: Active
- Activity (Mus musculus): Non-toxic
- IC50 (MKN-45): 1 µM
- IC50 [24]: > 10 µM
- IC50 [25]: > 10 µM
